Test results as given in ChEMBL document CHEMBL5108018, “Discovery of MDM2-p53 and MDM4-p53 protein-protein interactions small molecule dual inhibitors” (Eur J Med Chem, 2022).
Blank lines part the entries; values can stand above or below the compound they belong to. The source made the active and inactive calls. The calls are words filed in the database; no cut-off is given here.

Experiments:
HCT-116 = test: Antiproliferative activity against human HCT-116 cells harboring wild type p53 overexpressing MDM2 assessed as inhibition of cell growth incubated for 48 hrs by MTS assay; format: functional, cell-based; conditions: HCT-116, 48 h
Outline: (§1)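 MTS viability: cells seeded 1×10^4/well (HCT116), 3×10^3/well (SJSA-1, LNCaP), 5×10^3/well (MCF-7), treated ~24 h after plating with DMSO-stock compounds serially diluted in medium (final DMSO ≤0.1%). Ten or more concentrations over 1–100 µM, duplicates, ≥3 independent runs. Exposure 48 h (HCT116), 72 h (MCF-7), 96 h (SJSA-1, LNCaP). MTS 0.5 mg/mL added for 15–30 min, A490. IC50 from four-parameter variable-slope fit.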

SJSA-1 [1] = test: Antiproliferative activity against human SJSA-1 cells harboring wild type p53 overexpressing MDM2/4 assessed as inhibition of cell growth incubated for 96 hrs by MTS assay; format: functional, cell-based; conditions: SJSA-1, 96 h; outline: as §1
LNCaP = test: Antiproliferative activity against human LNCaP cells harboring wild type p53 overexpressing MDM2/4 assessed as inhibition of cell growth incubated for 96 hrs by MTS assay; format: functional, cell-based; outline: as §1
MCF7 = test: Antiproliferative activity against human MCF7 cells harboring wild type p53 overexpressing MDM2/4 assessed as inhibition of cell growth incubated for 72 hrs by MTS assay; format: functional, cell-based; conditions: MCF7, 72 h; outline: as §1
HEK-293T = test: Cytotoxicity against HEK293T cells assessed as reduction in cell viability at 15 uM incubated for 96 hrs by MTS assay; format: toxicity, cell-based; conditions: human
Outline: (§2)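 Single-concentration MTS viability with DMSO vehicle control (final ≤0.1%) run in parallel. HEK293T: 3×10^3 cells/well, 15 µM for 96 h. HCT116 p53(-/-): 20 µM for 48 h. Compound added ~24 h after plating; MTS 0.5 mg/mL in fresh medium for 15–30 min, A490. Mean ± SD of three independent experiments, one-way ANOVA with Bonferroni test.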

[2] = Antiproliferative activity against human HCT116-p53-null cells assessed as reduction in cell viability at 20 uM incubated for 48 hrs by MTS assay; format: functional; outline: as §2
SJSA-1 [3] = test: Induction of apoptosis in human SJSA-1 cells assessed as viable cells at 10 uM incubated for 96 hrs by Annexin V-FITC/7-AAD staining based flow cytometric analysis (reference value: 94.3%); format: functional; conditions: read-out: Activity
SJSA-1 [4] = test: Induction of apoptosis in human SJSA-1 cells assessed as early apoptotic cells at 10 uM incubated for 96 hrs by Annexin V-FITC/7-AAD staining based flow cytometric analysis (reference value: 1.9%); format: functional
SJSA-1 [5] = test: Induction of apoptosis in human SJSA-1 cells assessed as late apoptotic cells at 10 uM incubated for 96 hrs by Annexin V-FITC/7-AAD staining based flow cytometric analysis (reference value: 3.7%); format: functional
SJSA-1 [6] = test: Induction of apoptosis in human SJSA-1 cells assessed as viable cells at 15 uM incubated for 96 hrs by Annexin V-FITC/7-AAD staining based flow cytometric analysis (reference value: 94.3%); format: functional; conditions: read-out: Activity
SJSA-1 [7] = test: Induction of apoptosis in human SJSA-1 cells assessed as early apoptotic cells at 15 uM incubated for 96 hrs by Annexin V-FITC/7-AAD staining based flow cytometric analysis (reference value: 1.9%); format: functional
SJSA-1 [8] = test: Induction of apoptosis in human SJSA-1 cells assessed as late apoptotic cells at 15 uM incubated for 96 hrs by Annexin V-FITC/7-AAD staining based flow cytometric analysis (reference value: 3.7%); format: functional
SJSA-1 [9] = test: Induction of cell death in human SJSA-1 cells assessed as reduction in cell growth at IC50 incubated for 96 hrs by bright field microscopic analysis; format: functional, cell-based
Outline: (§3)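 Brightfield microscopy of SJSA-1 cell morphology after 96 h with DMSO vehicle or compound.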

SJSA-1 [10] = test: Induction of cell death in human SJSA-1 cells assessed as loss of cell volume at 1.5 times IC50 incubated for 96 hrs by bright field microscopic analysis; format: functional, cell-based; outline: as §3
SJSA-1 [11] = test: Induction of cell cycle arrest in human SJSA-1 cells assessed as accumulation of cells at G0/G1 phase at 10 uM incubated for 96 hrs by RNaseA/PI staining based flow cytometry analysis (reference value: 50.93 %); format: functional
SJSA-1 [12] = test: Induction of cell cycle arrest in human SJSA-1 cells assessed as accumulation of cells at S phase at 10 uM incubated for 96 hrs by RNaseA/PI staining based flow cytometry analysis (reference value: 30.25 %); format: functional
SJSA-1 [13] = test: Induction of cell cycle arrest in human SJSA-1 cells assessed as accumulation of cells at G2/M phase at 10 uM incubated for 96 hrs by RNaseA/PI staining based flow cytometry analysis (reference value: 18.82 %); format: functional
SJSA-1 [14] = test: Induction of cell cycle arrest in human SJSA-1 cells assessed as accumulation of cells at G0/G1 phase at 15 uM incubated for 96 hrs by RNaseA/PI staining based flow cytometry analysis (reference value: 50.93 %); format: functional
SJSA-1 [15] = test: Induction of cell cycle arrest in human SJSA-1 cells assessed as accumulation of cells at S phase at 15 uM incubated for 96 hrs by RNaseA/PI staining based flow cytometry analysis (reference value: 30.25 %); format: functional
SJSA-1 [16] = test: Induction of cell cycle arrest in human SJSA-1 cells assessed as accumulation of cells at G2/M phase at 15 uM incubated for 96 hrs by RNaseA/PI staining based flow cytometry analysis (reference value: 18.82 %); format: functional
[17] = biological target: Tumour suppressor p53/oncoprotein Mdm2 (Homo sapiens, UniProt P04637+Q00987); test: Inhibition of MDM2/p53 interaction in human U-87 MG cells preincubated for 10 mins under shaking condition and measured after 1.5 hrs by immuno-enzymatic assay; format: cell-based
[18] = biological target: Tumour suppressor protein p53/Mdm4 (Homo sapiens, UniProt O15151+P04637); test: Inhibition of MDM4/p53 interaction in human SH-SY5Y cells preincubated for 10 mins under shaking condition and measured after 1.5 hrs by immuno-enzymatic assay; format: cell-based
Tumour suppressor protein p53/Mdm4, sequence (P04637 whole entry): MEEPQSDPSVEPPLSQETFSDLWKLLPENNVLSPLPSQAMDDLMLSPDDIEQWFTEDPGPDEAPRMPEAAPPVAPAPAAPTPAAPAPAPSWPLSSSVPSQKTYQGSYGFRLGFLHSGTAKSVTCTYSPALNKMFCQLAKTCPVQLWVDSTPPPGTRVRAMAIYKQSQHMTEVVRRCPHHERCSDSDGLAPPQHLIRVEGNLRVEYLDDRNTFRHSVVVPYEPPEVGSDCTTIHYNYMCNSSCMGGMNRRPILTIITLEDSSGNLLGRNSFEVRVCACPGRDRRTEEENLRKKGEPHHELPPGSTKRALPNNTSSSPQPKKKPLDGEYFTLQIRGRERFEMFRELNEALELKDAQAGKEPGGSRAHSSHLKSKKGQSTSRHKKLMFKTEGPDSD
Tumour suppressor protein p53/Mdm4, sequence (O15151 whole entry): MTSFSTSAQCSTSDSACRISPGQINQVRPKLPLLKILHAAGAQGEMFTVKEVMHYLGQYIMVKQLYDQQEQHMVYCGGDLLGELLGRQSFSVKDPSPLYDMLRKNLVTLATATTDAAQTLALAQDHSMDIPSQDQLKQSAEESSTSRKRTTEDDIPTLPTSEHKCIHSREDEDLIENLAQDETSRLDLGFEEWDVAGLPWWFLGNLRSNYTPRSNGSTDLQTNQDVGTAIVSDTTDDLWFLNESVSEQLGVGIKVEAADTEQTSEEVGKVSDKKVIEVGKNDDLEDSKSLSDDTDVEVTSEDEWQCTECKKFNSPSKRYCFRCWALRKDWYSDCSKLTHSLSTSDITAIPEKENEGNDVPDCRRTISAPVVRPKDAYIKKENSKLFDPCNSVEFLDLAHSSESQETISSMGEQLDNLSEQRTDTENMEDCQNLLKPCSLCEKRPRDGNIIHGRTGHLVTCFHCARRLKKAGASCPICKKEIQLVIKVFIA

Tumour suppressor p53/oncoprotein Mdm2, sequence (P04637 whole entry): as the sequence (P04637 whole entry) above
Tumour suppressor p53/oncoprotein Mdm2, sequence (Q00987 whole entry): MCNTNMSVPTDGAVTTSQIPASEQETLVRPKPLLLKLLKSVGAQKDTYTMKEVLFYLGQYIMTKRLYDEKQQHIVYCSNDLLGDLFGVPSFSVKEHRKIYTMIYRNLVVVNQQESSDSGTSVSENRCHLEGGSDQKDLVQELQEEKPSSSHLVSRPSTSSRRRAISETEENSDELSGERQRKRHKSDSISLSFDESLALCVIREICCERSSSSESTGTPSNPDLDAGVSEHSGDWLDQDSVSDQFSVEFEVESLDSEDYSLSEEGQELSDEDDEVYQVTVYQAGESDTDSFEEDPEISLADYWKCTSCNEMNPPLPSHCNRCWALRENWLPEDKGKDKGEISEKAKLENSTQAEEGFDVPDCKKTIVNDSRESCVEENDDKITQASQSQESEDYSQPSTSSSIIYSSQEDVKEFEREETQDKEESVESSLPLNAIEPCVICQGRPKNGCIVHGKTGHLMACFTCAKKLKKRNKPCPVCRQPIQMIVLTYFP

- IC50 (HCT-116): 18.8 µM
- IC50 (SJSA-1 [1]): 10.7 µM
- IC50 (LNCaP): 11.4 µM
- IC50 (MCF7): 9.7 µM
SMILES: O=C(Nc1cccc(-n2ccc(-c3ccccc3)n2)c1)C1=NN(c2ccc(Cl)cc2)C2(C(=O)Nc3cc(Cl)ccc32)C1c1cccc(O)c1 (configuration not stated)
- Activity (HEK-293T): Non-Toxic
- Activity [2]: 52%
- viability at 10 µM (SJSA-1 [3]): 90.5%
- Activity (SJSA-1 [4]): 4.1%
- Activity (SJSA-1 [5]): 5.2%
- viability at 15 µM (SJSA-1 [6]): 65.3%
- Activity (SJSA-1 [7]): 14.4%
- Activity (SJSA-1 [8]): 19.1%
- Activity (SJSA-1 [9]): Active
- Activity (SJSA-1 [10]): Active
- Activity (SJSA-1 [11]): 74.89%
- Activity (SJSA-1 [12]): 16.17%
- Activity (SJSA-1 [13]): 8.94%
- Activity (SJSA-1 [14]): 91.82%
- Activity (SJSA-1 [15]): 4.27%
- Activity (SJSA-1 [16]): 3.91%

- IC50 (HCT-116): 49.9 µM
SMILES: CCOC(=O)C1=NN(C(C)(C)C)C2(C(=O)Nc3cc(Cl)ccc32)C1c1ccc(F)cc1 (configuration not stated)

- IC50 (HCT-116): 44.8 µM
SMILES: CCOC(=O)C1=NN(C(C)(C)C)C2(C(=O)Nc3cc(Cl)ccc32)C1c1cccc(F)c1 (configuration not stated)

- IC50 (HCT-116): 29.9 µM
SMILES: CCOC(=O)C1=NN(c2ccccc2)C2(C(=O)Nc3cc(Cl)ccc32)C1c1cccc(F)c1 (configuration not stated)

- IC50 (HCT-116): 37.2 µM
SMILES: O=C(NCC1(O)CCC1)C1=NN(c2ccc(Cl)cc2)C2(C(=O)Nc3cc(Cl)ccc32)C1c1cccc(O)c1 (configuration not stated)

- IC50 (HCT-116): 33.7 µM
SMILES: CCOC(=O)C1=NN(c2ccc(Cl)cc2)C2(C(=O)Nc3cc(Cl)ccc32)C1c1cccc(O)c1 (configuration not stated)

- IC50 (HCT-116): 30.2 µM
SMILES: CC(C)(C)N1N=C(C(=O)NCCc2ccc(O)cc2)C(c2cccc(Cl)c2F)C12C(=O)Nc1cc(Cl)ccc12 (configuration not stated)

- IC50 (HCT-116): 20.9 µM
- IC50 (SJSA-1 [1]): 17.4 µM
- IC50 (LNCaP): 11.5 µM
- IC50 (MCF7): 12.4 µM
SMILES: O=C(Nc1cccc(-n2cccn2)c1)C1=NN(c2ccc(Cl)cc2)C2(C(=O)Nc3cc(Cl)ccc32)C1c1cccc(O)c1 (configuration not stated)

- IC50 (HCT-116): 32.1 µM
SMILES: CCOC(=O)C1=NN(C(C)(C)C)C2(C(=O)Nc3cc(Cl)ccc32)C1c1cccc(Cl)c1F (configuration not stated)

- IC50 (HCT-116): 30.2 µM
SMILES: CCOC(=O)C1=NN(C(C)(C)C)C2(C(=O)Nc3cc(Cl)ccc32)C1c1ccc(Cl)cc1 (configuration not stated)

- IC50 (HCT-116): 31.7 µM
- IC50 (MCF7): 20.2 µM
SMILES: CCOC(=O)C1=NN(C2CCCCC2)C2(C(=O)Nc3cc(Cl)ccc32)C1c1ccc(F)cc1 (configuration not stated)

- IC50 [17]: 144 nM
- IC50 [18]: 295 nM
SMILES: O=C1Nc2ccc(Br)cc2C12C(c1ccccc1)C(c1ccccc1)=NN2c1ccccc1 (configuration not stated)

- IC50 (HCT-116): 34.2 µM
SMILES: CC(C)(C)N1N=C(C(=O)Nc2ccc(O)cc2)C(c2cccc(Cl)c2F)C12C(=O)Nc1cc(Cl)ccc12 (configuration not stated)
